According to ChEMBL document CHEMBL4819068, “Novel potent bifunctional carboxylesterase inhibitors based on a polyfluoroalkyl-2-imino-1,3-dione scaffold” (Eur J Med Chem, 2021):
Calls of active or inactive are those of the source. The rule behind the calls is not given here.

Tests used:
[1] = target: T1, Liver carboxylesterase 1 (Homo sapiens, UniProt P23141); test: Inhibition of human recombinant CES1 expressed in baculovirus infected BTI insect cells using 4-NPA as substrate by spectrophotometric analysis
T1 sequence (P23141 whole entry): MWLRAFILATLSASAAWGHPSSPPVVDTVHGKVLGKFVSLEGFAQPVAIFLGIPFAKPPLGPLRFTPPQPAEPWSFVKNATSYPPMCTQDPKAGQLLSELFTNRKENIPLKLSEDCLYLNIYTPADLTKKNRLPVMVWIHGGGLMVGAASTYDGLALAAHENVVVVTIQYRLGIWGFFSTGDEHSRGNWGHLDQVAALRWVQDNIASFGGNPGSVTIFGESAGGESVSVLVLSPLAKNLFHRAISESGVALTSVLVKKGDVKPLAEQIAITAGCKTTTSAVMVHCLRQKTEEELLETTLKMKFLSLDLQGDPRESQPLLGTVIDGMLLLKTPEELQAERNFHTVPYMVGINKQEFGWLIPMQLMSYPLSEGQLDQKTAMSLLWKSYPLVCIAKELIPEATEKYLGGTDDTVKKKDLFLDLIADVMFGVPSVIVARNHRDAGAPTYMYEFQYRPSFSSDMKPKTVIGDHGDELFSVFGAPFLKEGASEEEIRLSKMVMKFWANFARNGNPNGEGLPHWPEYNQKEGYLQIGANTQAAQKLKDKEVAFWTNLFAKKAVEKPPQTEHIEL
In short: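 Recombinant hCES1 (baculovirus/BTI insect cells), 0.02 unit/mL, in 0.1 M K/Na phosphate pH 7.4, 25 °C; compound (DMSO, 2% v/v final) preincubated 10 min, then 1 mM 4-nitrophenyl acetate added; 4-nitrophenol release read at 405 nm against enzyme-free blank. IC50 from eight concentrations (10^-12–10^-4 M) relative to inhibitor-free control.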

[2] = Antioxidant activity assessed as decrease in ABTS radical cation scavenging activity incubated for 24 hrs by UV-Vis spectrophotometric analysis; type: functional
[3] = target: T2, Cholinesterase (Equus caballus, UniProt P81908); test: Inhibition of equine serum BuChE using […] as substrate preincubated for 10 mins followed by substrate addition by Ellman's method
[4] = target: T3, Liver carboxylesterase (Sus scrofa, UniProt Q29550); test: Inhibition of porcine liver carboxylesterase using 4-NPA as substrate preincubated for 10 mins followed by substrate addition by spectrophotometric analysis; type: tissue-based
T3 sequence (Q29550 whole entry): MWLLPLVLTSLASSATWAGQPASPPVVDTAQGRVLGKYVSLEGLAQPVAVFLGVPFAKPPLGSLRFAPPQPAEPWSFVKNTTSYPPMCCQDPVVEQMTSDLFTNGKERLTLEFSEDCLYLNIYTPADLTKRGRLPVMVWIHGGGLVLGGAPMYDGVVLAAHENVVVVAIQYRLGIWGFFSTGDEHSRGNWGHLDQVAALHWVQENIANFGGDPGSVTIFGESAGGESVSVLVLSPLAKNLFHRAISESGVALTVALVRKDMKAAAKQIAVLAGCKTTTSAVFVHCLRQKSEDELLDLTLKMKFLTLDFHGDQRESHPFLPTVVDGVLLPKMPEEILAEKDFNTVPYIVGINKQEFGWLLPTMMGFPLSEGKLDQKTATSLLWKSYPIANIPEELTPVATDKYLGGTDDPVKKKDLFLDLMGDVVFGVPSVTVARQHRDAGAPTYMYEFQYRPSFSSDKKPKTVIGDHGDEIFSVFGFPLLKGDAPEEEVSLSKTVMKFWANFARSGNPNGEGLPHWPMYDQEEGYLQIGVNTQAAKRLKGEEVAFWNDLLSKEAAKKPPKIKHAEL
In short: (§1)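 Porcine liver CES, 0.02 unit/mL, in 0.1 M K/Na phosphate pH 8.0, 25 °C; compound in DMSO (2% v/v final) preincubated 10 min, then 1 mM 4-nitrophenyl acetate; 4-nitrophenol read at 405 nm, enzyme-free blanks. Screening at 20 μM in three separate experiments; IC50 from eight concentrations between 10^-12 and 10^-4 M, residual activity relative to inhibitor-free control.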

[5] = Antioxidant activity assessed as trolox equivalent of ABTS radical cation scavenging activity incubated for 24 hrs by UV-Vis spectrophotometric analysis; type: functional
[6] = target: T4, Acetylcholinesterase (Homo sapiens, UniProt P22303); test: Inhibition of human erythrocyte AChE using acetylthiocholine iodide as substrate preincubated for 10 mins followed by substrate addition by Ellman's method
[7] = Cytotoxicity against human FetMSC cells assessed as reduction in cell viability after 72 hrs by MTT assay; type: cell-based
In short: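 Human fetal MSC (bone-marrow fibroblast-like, nonimmortalized; ≤10–15 passages) grown in F12/DMEM with 10% FBS, 3 mM L-glutamine, penicillin/streptomycin. Seeded at 6×10^3 cells/well; after 24 h, medium replaced with compound at 100, 250, 500 μM for 72 h; controls 0.1% DMSO. MTT 0.5 mg/ml for 4 h, formazan dissolved in DMSO, read at 570 nm; control = 100%.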

[8] = Acute toxicity in ip dosed CD-1 mouse observed for 14 days; type: organism-based; details: in vivo, time 14 day
In short: (§2)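 CD-1 mice given compound intraperitoneally in 2% (w/v) starch mucilage, three animals per dose group; lethality observed over 14 days; procedure based on OECD recommendations.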

[9] = target: Cholinesterase (Equus caballus) (UniProt P81908); test: Inhibition of equine serum BuChE at 20 uM using […] as substrate preincubated for 10 mins followed by substrate addition by Ellman's method relative to control
In short: (§3)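 Single-point screen at 20 μM in 0.1 M K/Na phosphate pH 7.5, 25 °C; 0.02 unit/mL enzyme, 1 mM ATCh (AChE) or BTCh (BChE), 0.33 mM DTNB; 2% DMSO final; 10 min preincubation then substrate; activity relative to inhibitor-free control; three separate experiments.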

[10] = target: T4, Acetylcholinesterase; test: Inhibition of human erythrocyte AChE at 20 uM using acetylthiocholine iodide as substrate preincubated for 10 mins followed by substrate addition by Ellman's method relative to control; in short: as §3
[11] = Acute toxicity in CD-1 mouse assessed as effect on mouse death at 600 mg/kg, ip measured after 14 days; type: organism-based; details: in vivo, 336 h, time 14 day; in short: as §2
[12] = target: T3, Liver carboxylesterase; test: Non-competitive inhibition of porcine liver carboxylesterase by double reciprocal Lineweaver-Burk plot analysis; type: tissue-based; details: pig
In short: (§4)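 Porcine liver CES residual activity measured with 3 increasing inhibitor concentrations and 5–6 decreasing 4-nitrophenyl acetate concentrations after 10 min preincubation at 25 °C; parallel inhibitor-free controls. Initial velocities plotted as Lineweaver–Burk double-reciprocal plots to derive mechanism and steady-state inhibition constants; each experiment in triplicate.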

[13] = target: Cholinesterase (Equus caballus) (UniProt P81908); test: Non-competitive inhibition of equine serum BuChE by double reciprocal Lineweaver-Burk plot analysis
In short: (§5)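 Residual activity measured with 3 increasing inhibitor concentrations and 5–6 decreasing substrate concentrations (ATCh for AChE, BTCh for BChE), DTNB read-out, 0.1 M K/Na phosphate pH 7.5, 25 °C; 10 min enzyme–inhibitor preincubation before substrate; no-inhibitor parallel control; triplicate; mechanism from Lineweaver-Burk plots.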

[14] = target: T4, Acetylcholinesterase; test: Non-competitive inhibition of human erythrocyte AChE by double reciprocal Lineweaver-Burk plot analysis; in short: as §5
[15] = target: T4, Acetylcholinesterase; test: Competitive inhibition of human erythrocyte AChE by double reciprocal Lineweaver-Burk plot analysis; in short: as §5
[16] = target: T2, Cholinesterase; test: Competitive inhibition of equine serum BuChE by double reciprocal Lineweaver-Burk plot analysis; in short: as §5
[17] = target: T3, Liver carboxylesterase; test: Competitive inhibition of porcine liver carboxylesterase by double reciprocal Lineweaver-Burk plot analysis; type: tissue-based; in short: as §4
[18] = target: T3, Liver carboxylesterase; test: Inhibition of porcine liver carboxylesterase at 20 uM using 4-NPA as substrate preincubated for 10 mins followed by substrate addition by spectrophotometric analysis relative to control; type: tissue-based; details: pig, probe 4-NPA; in short: as §1

T4 sequence (P22303 whole entry): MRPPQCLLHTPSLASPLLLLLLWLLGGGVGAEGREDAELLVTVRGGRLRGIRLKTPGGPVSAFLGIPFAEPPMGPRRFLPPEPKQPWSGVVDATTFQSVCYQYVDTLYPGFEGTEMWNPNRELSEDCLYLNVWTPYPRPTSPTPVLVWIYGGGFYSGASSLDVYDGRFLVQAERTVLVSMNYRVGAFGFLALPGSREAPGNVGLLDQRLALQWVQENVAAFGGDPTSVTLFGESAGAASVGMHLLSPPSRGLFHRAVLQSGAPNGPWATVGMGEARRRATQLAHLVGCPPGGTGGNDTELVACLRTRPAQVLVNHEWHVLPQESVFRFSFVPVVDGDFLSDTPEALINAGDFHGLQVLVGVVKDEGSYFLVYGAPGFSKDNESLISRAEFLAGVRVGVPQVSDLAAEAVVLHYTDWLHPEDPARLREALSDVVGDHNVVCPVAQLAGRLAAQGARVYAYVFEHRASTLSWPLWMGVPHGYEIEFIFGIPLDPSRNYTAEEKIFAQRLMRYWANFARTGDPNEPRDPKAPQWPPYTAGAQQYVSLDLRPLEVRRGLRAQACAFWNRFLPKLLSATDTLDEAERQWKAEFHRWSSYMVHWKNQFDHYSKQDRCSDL
T2 sequence (P81908 whole entry): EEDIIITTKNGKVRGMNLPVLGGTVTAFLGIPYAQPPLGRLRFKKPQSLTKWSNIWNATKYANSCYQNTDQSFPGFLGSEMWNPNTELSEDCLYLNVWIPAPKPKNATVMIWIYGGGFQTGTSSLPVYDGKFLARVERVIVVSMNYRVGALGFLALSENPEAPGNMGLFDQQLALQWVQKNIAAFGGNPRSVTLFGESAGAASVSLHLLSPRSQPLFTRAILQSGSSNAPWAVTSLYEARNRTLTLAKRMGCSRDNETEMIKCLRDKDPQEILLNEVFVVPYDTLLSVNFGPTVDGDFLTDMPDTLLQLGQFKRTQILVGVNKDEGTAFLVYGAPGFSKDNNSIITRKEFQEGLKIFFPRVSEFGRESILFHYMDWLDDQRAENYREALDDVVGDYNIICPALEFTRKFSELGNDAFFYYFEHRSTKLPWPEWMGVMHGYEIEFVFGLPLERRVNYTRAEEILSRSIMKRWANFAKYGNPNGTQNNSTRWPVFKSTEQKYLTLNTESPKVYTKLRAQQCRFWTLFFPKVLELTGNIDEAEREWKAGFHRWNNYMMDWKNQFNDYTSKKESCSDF
Cholinesterase (Equus caballus), sequence (P81908 whole entry): as above

Compound	IC50 [1] [µM]	IC50 [2] [µM]	IC50 [3] [µM]	IC50 [4] [µM]	Activity [5]	IC50 [6] [µM]	inhibition [9]	inhibition [10]	further results
COC(=O)/C(=N\Nc1ccccc1)C(=O)C(F)(F)F	0.0115	26.6	14.5	0.0555	0.78	20.1	–	–	–
Cc1c(C)c2c(c(C)c1O)CCC(C)(C(=O)O)O2 (stereo unspecified) [TROLOX]	–	20.4	–	–	1	–	–	–	–
COC(=O)/C(=N\Nc1ccccc1[N+](=O)[O-])C(=O)C(F)(F)F	0.102	–	45.1	0.00765	0.03	20.9	–	–	IC50 [7]: > 500 µM; LD50 at 336 h [8]: 300 mg/kg
CC(=O)/C(=N\Nc1ccc(C)cc1)C(=O)C(F)(F)F	–	15.6	–	56.6	1.33	–	13.4%	11%	–
CCOC(=O)/C(=N\Nc1ccccc1)C(=O)C(F)(F)F	0.0061	26.7	8.42	0.00614	0.8	3.22	–	–	IC50 [7]: > 500 µM; Activity [11]: Non-Toxic; LD50 at 336 h [8]: 600 mg/kg
CCOC(=O)/C(=N\Nc1cccc(C)c1)C(=O)C(F)(F)F	0.00517	25.4	38.1	0.00727	0.85	30.4	–	–	IC50 [7]: > 500 µM; LD50 at 336 h [8]: 300 mg/kg
COC(=O)/C(=N\Nc1ccc(OC)cc1)C(=O)C(F)(F)F	0.0213	22.5	49.6	0.0467	0.97	30.3	–	–	–
CCOC(=O)/C(=N\Nc1ccc(OC)cc1)C(=O)C(F)(F)F	0.00429	19.3	–	0.0131	1	4.62	24.3%	–	–
CCOC(=O)/C(=N\Nc1ccc(C)cc1)C(=O)C(F)F	–	53.3	–	3.23	0.37	–	12.4%	18.2%	–
CCOC(=O)/C(=N\Nc1ccc(C)cc1)C(=O)C(F)(F)C(F)(F)C(F)(F)C(F)(F)F	–	66.6	–	0.0893	0.26	–	4%	17.2%	–
CCOC(=O)/C(=N\Nc1ccc(Br)cc1)C(=O)C(F)(F)F	0.0153	36.3	2.02	0.00514	0.53	1.36	–	–	IC50 [7]: > 500 µM; LD50 at 336 h [8]: 300 mg/kg
Cc1ccc(N/N=C(\C(=O)c2ccccc2)C(=O)C(F)(F)F)cc1	–	12.8	–	5.54	1.7	–	19.4%	9.1%	–
CCOC(=O)/C(=N\Nc1ccc(C)cc1)C(=O)C(F)(F)C(F)(F)F	0.0474	55.2	31.1	0.164	0.36	–	–	11.5%	–
COC(=O)/C(=N\Nc1ccc(OC)cc1)C(=O)C(F)(F)C(F)(F)C(F)(F)F	0.111	50.3	–	0.103	0.4	–	21.2%	7.1%	–
Oc1ccccc1O [CATECHOL]	–	16.4	–	–	1.2	–	–	–	–
O=[N+]([O-])c1ccc(OP(=O)(O)Oc2ccc([N+](=O)[O-])cc2)cc1	–	–	–	–	–	–	inactive	inactive	–
COC(=O)/C(=N\Nc1ccc(C)cc1)C(=O)C(F)F	–	52.6	–	1.57	0.38	–	2.3%	5.8%	IC50 [7]: > 500 µM
CCOC(=O)/C(=N\Nc1ccc(C(=O)OCC)cc1)C(=O)C(F)(F)F	–	193	19.6	0.0471	0.1	3.79	–	–	–
COC(=O)/C(=N\Nc1ccc(C)cc1)C(=O)C(F)(F)F	0.0163	21.2	33	0.0278	0.98	28.3	–	–	alphaKi [12]: 82.2 nM; alphaKi [13]: 72.7 µM; alphaKi [14]: 139 µM; Ki [15]: 10.1 µM; Ki [16]: 29.2 µM; Ki [17]: 0.014 µM
CCOC(=O)/C(=N\Nc1ccccc1C(=O)OCC)C(=O)C(F)(F)F	–	–	0.122	0.0416	0.04	0.481	–	–	–
CCOC(=O)/C(=N\Nc1ccccc1[N+](=O)[O-])C(=O)C(F)(F)F	0.0241	–	8.06	0.00495	0.04	0.759	–	–	IC50 [7]: > 500 µM; LD50 at 336 h [8]: 300 mg/kg
CCOC(=O)/C(=N\Nc1ccc(F)cc1)C(=O)C(F)(F)F	0.0223	35.3	11.3	0.00716	0.6	2.67	–	–	IC50 [7]: > 500 µM
O=C1O[C@H]([C@@H](O)CO)C(O)=C1O [ASCORBIC ACID]	–	21.6	–	–	0.98	–	–	–	–
CCOC(=O)/C(=N\Nc1ccc(C)cc1)C(C)=O	–	52.4	–	–	0.38	–	inactive	6.8%	inhibition at 20 µM [18]: 12.1%
CCOC(=O)/C(=N\Nc1ccc(C)cc1)C(=O)C(F)(F)C(F)(F)C(F)(F)F	–	62.3	42.1	0.102	0.3	–	–	23.6%	–
